# Measured values collected from several papers.
# Lines come from different studies, so protocols differ.
# Target: cGMP-dependent protein kinase 1 (PRKG1, Homo sapiens, UniProt Q13976)
# One construct used (Q13976 1-671): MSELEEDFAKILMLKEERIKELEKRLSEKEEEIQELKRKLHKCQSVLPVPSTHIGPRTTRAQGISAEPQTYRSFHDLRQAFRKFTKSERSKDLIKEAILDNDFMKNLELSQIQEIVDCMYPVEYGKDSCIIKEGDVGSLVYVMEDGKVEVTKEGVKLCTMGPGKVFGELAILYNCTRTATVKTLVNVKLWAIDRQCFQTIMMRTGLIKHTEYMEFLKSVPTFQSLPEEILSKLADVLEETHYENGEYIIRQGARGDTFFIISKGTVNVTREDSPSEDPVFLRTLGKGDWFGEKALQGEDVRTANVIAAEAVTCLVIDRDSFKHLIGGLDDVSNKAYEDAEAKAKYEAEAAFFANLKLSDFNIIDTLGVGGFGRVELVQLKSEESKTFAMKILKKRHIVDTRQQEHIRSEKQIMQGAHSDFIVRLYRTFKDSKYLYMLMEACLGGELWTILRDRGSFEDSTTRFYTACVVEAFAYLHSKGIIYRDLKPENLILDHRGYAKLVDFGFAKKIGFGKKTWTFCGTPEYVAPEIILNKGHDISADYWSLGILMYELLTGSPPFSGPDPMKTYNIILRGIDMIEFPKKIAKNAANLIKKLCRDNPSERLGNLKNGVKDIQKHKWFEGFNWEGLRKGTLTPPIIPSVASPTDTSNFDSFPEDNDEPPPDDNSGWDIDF
Structure (SMILES),test,conditions,remaining binding [%]
N[C@H]1CCN(c2nccc(-c3cnn4ncccc34)n2)C1,binding,1 µM,89
Nc1ncc2c(n1)-c1c([nH]c3ccc(C#CC4CC4)cc13)CCCC2,"binding, competition with immobilised ligand",1 µM,86
CCOC(=O)c1cc2cc(-c3cc(C(=O)NCc4ccc(C(=O)O)cc4)nn3C)ccc2[nH]1,"cell-free assay, competition with immobilised ligand",0.1 µM,91
O=C(c1ccc(Nc2ncc(Cl)c(-c3ccc(Cl)s3)n2)cc1)N1CCC(N2CCCC2)CC1,"binding, competition with immobilised ligand",1 µM,100
COc1cc(-c2cn(C3CCc4c(F)cccc4N(CC(F)(F)F)C3=O)nn2)ccc1-n1cnc(C)c1 (stereo not drawn),"cell-free assay, competition with immobilised ligand",1 µM,100
COc1ncc2cc3ccccc3nc2c1C#N,"cell-free assay, competition with immobilised ligand",5 µM,100
F[C@@H]1CCN(c2nccc(-c3cnn4ncccc34)n2)C1,binding,1 µM,90
COc1cnc(Nc2cccc(S(N)(=O)=O)c2)nc1N1CCN(c2ccccc2)CC1,"binding, competition with immobilised ligand",1 µM,100
O=C(N[C@H]1CCCCC/C=C\C2C[C@@]2(C(=O)O)NC(=O)[C@@H]2C[C@@H](Oc3ccncc3)CN2C1=O)OC1CCCC1 (stereo partly drawn),"binding, competition with immobilised ligand",1 µM,100
c1cnn2ncc(-c3ccnc(N4CCC45COC5)n3)c2c1,binding,1 µM,89
CCCOc1ccc([C@H]2[C@H](C(=O)O)[C@@H](c3ccc4c(c3)OCO4)CN2CC(=O)Nc2c(CC)cccc2CC)cc1,"cell-free assay, competition with immobilised ligand",1 µM,88
O=C(c1ccc(Nc2nccc(-c3cc4ccccc4s3)n2)cc1)N1CCC(N2CCCC2)CC1,"binding, competition with immobilised ligand",1 µM,100
C=CC(=O)N1CCC(C(=O)NCC(=O)N2CCN(c3nc(-c4cnc(N)nc4C(F)F)nc(N4CCOCC4)n3)CC2)CC1,"binding, competition with immobilised ligand",1 µM,87
c1cncc(-c2cccc(Nc3nccc(NC4CCCCC4)n3)c2)c1,"binding, competition with immobilised ligand",10 µM,100
CN([C@@H]1CCc2c(CC(=O)O)c3cc(S(C)(=O)=O)ccc3n2C1)S(=O)(=O)c1ccc(F)cc1,"cell-free assay, competition with immobilised ligand",1 µM,95
C[C@@H]1CCN(c2nccc(-c3cnn4ncccc34)n2)C1,binding,1 µM,68
CC1=C(C#N)[C@@H](c2ccc3[nH]nc(C)c3c2)C(C#N)=C(c2ccc(Cl)cc2)N1,"cell-free assay, competition with immobilised ligand",1 µM,86.9
CN(C)c1nccc(-c2cnc3ncccn23)n1,binding,1 µM,81
Cc1cnc(Nc2ccc(C(=O)N3CCC(N4CCCC4)CC3)cc2)nc1-c1cc2ccccc2s1,"binding, competition with immobilised ligand",1 µM,100
O=C(NCC1CCOCC1)c1n[nH]cc1NC(=O)c1c(F)cccc1F,"binding, competition with immobilised ligand",1 µM,100
CN(C)c1nccc(-c2cnn3ncccc23)n1,binding,1 µM,100
